Laboratory results from ChEMBL document CHEMBL1828575, “Design, synthesis and antiproliferative activities of biarylolefins based on polyhydroxylated and carbohydrate scaffolds” (Eur J Med Chem, 2011).

How the values were obtained:
Assay type in all cases: functional
786-0 = assay: Cytotoxicity against human 786-0 cells assessed as cellular growth at 10 uM after 48 hrs by SRB assay
Summary of the method: (§1)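 NCI60 single-dose screen of cells in RPMI 1640 with 5% FBS and 2 mM L-glutamine, preincubated 24 h at 37 °C, 5% CO₂. Cells were then exposed 48 h to compound added from DMSO stock. TCA-fixed, stained with 0.4% SRB in 1% acetic acid, dye solubilised in 10 mM Tris base and read at 515 nm. Growth is given as percent of untreated control.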

MDA-MB-231 = assay: Antitumor activity against human MDA-MB-231 cells after 48 hrs by SRB assay; details: MDA-MB-231, 48 h
Summary of the method: (§2)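 NCI60 panel in RPMI 1640 with 5% FBS and 2 mM L-glutamine. Cells were plated at 5000–40,000/well by doubling time, held 24 h, then time-zero plates were TCA-fixed. Five concentrations (10-fold or half-log dilutions of DMSO stocks) were applied for 48 h at 37 °C, 5% CO2. Cells were fixed with cold TCA (10% final adherent, 16% suspension) and stained with 0.4% SRB. Bound dye was dissolved in 10 mM Tris and read at 515 nm. GI50, TGI and LC50 were calculated per line.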

NCI-H322M = assay: Antitumor activity against human NCI-H322M cells after 48 hrs by SRB assay; summary of the method: as §2
IGROV-1 = assay: Antitumor activity against human IGROV1 cells after 48 hrs by SRB assay; details: IGROV-1, 48 h; summary of the method: as §2
OVCAR-8 = assay: Cytotoxicity against human OVCAR8 cells assessed as cellular growth at 10 uM after 48 hrs by SRB assay
Summary of the method: (§3)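 NCI-60 panel lines grown in RPMI 1640 with 5% FBS and 2 mM L-glutamine. Plated at 5000–40,000 cells/well and preincubated 24 h at 37 °C, 5% CO₂, with time-zero plates fixed in TCA. Compounds, dissolved in DMSO and diluted in medium, were applied for 48 h. Cells were TCA-fixed (10% final for adherent, 16% for suspension) and stained with 0.4% SRB in 1% acetic acid. Dye was solubilised in 10 mM Tris base and read at 515 nm; growth was expressed as a percentage of untreated control.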

COLO 205 = assay: Antitumor activity against human COLO205 cells after 48 hrs by SRB assay; details: COLO 205, 48 h; summary of the method: as §2
MDA-MB-468 = assay: Antitumor activity against human MDA-MB-468 cells after 48 hrs by SRB assay; details: MDA-MB-468, 48 h; summary of the method: as §2
NCI-H460 = assay: Antitumor activity against human NCI-H460 cells after 48 hrs by SRB assay; details: NCI-H460, 48 h; summary of the method: as §2
EKVX = assay: Cytotoxicity against human EKVX cells assessed as cellular growth at 10 uM after 48 hrs by SRB assay; summary of the method: as §1
UO-31 = assay: Antitumor activity against human UO31 cells after 48 hrs by SRB assay; details: UO-31, 48 h
Summary of the method: (§4)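 NCI60 panel cells grown in RPMI 1640 with 5% FBS and 2 mM L-glutamine, plated at 5000–40,000 cells/well and preincubated 24 h at 37 °C, 5% CO₂. Compound was added from DMSO at five concentrations, 10-fold or 1/2 log dilutions, then incubated 48 h.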

CAKI-1 = assay: Antitumor activity against human Caki1 cells after 48 hrs by SRB assay; details: CAKI-1, 48 h; summary of the method: as §2
SN12C = assay: Cytotoxicity against human SN12C cells assessed as cellular growth at 10 uM after 48 hrs by SRB assay; summary of the method: as §3
SF-539 [1] = assay: Cytotoxicity against human SF539 cells assessed as cellular growth at 10 uM after 48 hrs by SRB assay; summary of the method: as §3
CCRF-CEM = assay: Cytotoxicity against human CCRF-CEM cells assessed as cellular growth at 10 uM after 48 hrs by SRB assay; summary of the method: as §1
NCI-H226 = assay: Antitumor activity against human NCI-H226 cells after 48 hrs by SRB assay; details: NCI-H226, 48 h; summary of the method: as §2
K562 = assay: Antitumor activity against human K562 cells after 48 hrs by SRB assay; details: K562, 48 h; summary of the method: as §2
SF-539 [2] = assay: Antitumor activity against human SF539 cells after 48 hrs by SRB assay; details: SF-539, 48 h; summary of the method: as §4
NCI/ADR-RES = assay: Antitumor activity against human NCI/ADR-RES cells after 48 hrs by SRB assay; summary of the method: as §2
SNB-19 = assay: Cytotoxicity against human SNB19 cells assessed as cellular growth at 10 uM after 48 hrs by SRB assay; summary of the method: as §3
TK-10 = assay: Antitumor activity against human TK10 cells after 48 hrs by SRB assay; details: TK-10, 48 h; summary of the method: as §4
SNB-75 = assay: Antitumor activity against human SNB75 cells after 48 hrs by SRB assay; details: SNB-75, 48 h; summary of the method: as §4
[3] = read-out: LC50 (the source's name)
[4] = read-out: pLC50 (the source's name) (converted)

Question: For `COc1ccc(/C(=C2/O[C@@H]([C@H]3COC(C)(C)O3)[C@H]3OC(C)(C)O[C@@H]23)c2cc(OC)c(OC)c(OC)c2)cc1O`, which Activity (786-0) is on record?
Answer: 100.71%

Question: What about the GI50 (MDA-MB-231) of the same molecule?
Answer: 4.58 µM

Question: What about the TGI (MDA-MB-231) of the same molecule?
Answer: 30.7 µM

Question: And the CC50 (MDA-MB-231; [3])?
Answer: > 100 µM

Question: What about the GI50 (NCI-H322M; read-out: GI50) of the same molecule?
Answer: 6.58 µM

Question: What about the CC50 (NCI-H322M; [3]) of the same molecule?
Answer: > 100 µM

Question: What about the TGI (NCI-H322M; read-out: TGI) of the same molecule?
Answer: > 100 µM

Question: What about the GI50 (NCI-H322M; read-out: pGI50 (converted)) of the same molecule?
Answer: 6.61 µM

Question: And the CC50 (NCI-H322M; [4])?
Answer: > 100 µM

Question: What about the TGI (NCI-H322M; read-out: pTGI) of the same molecule?
Answer: > 100 µM

Question: What about the GI50 (IGROV-1; read-out: GI50) of the same molecule?
Answer: 3.32 µM

Question: And the CC50 (IGROV-1; [3])?
Answer: > 100 µM

Question: And the TGI (IGROV-1; read-out: TGI)?
Answer: > 100 µM

Question: And the GI50 (IGROV-1; read-out: pGI50 (converted))?
Answer: 33.1 µM

Question: And the CC50 (IGROV-1; [4])?
Answer: > 100 µM

Question: And the TGI (IGROV-1; read-out: pTGI)?
Answer: > 100 µM

Question: What about the Activity (OVCAR-8) of the same molecule?
Answer: 68.27%

Question: And the CC50 (COLO 205; [3])?
Answer: > 100 µM

Question: And the TGI (COLO 205; read-out: TGI)?
Answer: > 100 µM

Question: And the GI50 (COLO 205; read-out: pGI50 (converted))?
Answer: 17.8 µM

Question: What about the CC50 (COLO 205; [4]) of the same molecule?
Answer: > 100 µM

Question: What about the TGI (COLO 205; read-out: pTGI (converted)) of the same molecule?
Answer: > 100 µM

Question: What about the GI50 (MDA-MB-468; read-out: GI50) of the same molecule?
Answer: 1.45 µM

Question: And the CC50 (MDA-MB-468; [3])?
Answer: 80.6 µM

Question: What about the TGI (MDA-MB-468; read-out: TGI) of the same molecule?
Answer: 34.1 µM

Question: And the GI50 (MDA-MB-468; read-out: pGI50 (converted))?
Answer: 14.5 µM

Question: What about the CC50 (MDA-MB-468; [4]) of the same molecule?
Answer: > 100 µM

Question: What about the TGI (MDA-MB-468; read-out: pTGI (converted)) of the same molecule?
Answer: 33.9 µM

Question: What about the GI50 (NCI-H460; read-out: GI50) of the same molecule?
Answer: 4.31 µM

Question: What about the CC50 (NCI-H460; [3]) of the same molecule?
Answer: > 100 µM

Question: And the TGI (NCI-H460; read-out: TGI)?
Answer: > 100 µM

Question: And the GI50 (NCI-H460; read-out: pGI50 (converted))?
Answer: 4.27 µM

Question: What about the CC50 (NCI-H460; [4]) of the same molecule?
Answer: > 100 µM

Question: What about the TGI (NCI-H460; read-out: pTGI) of the same molecule?
Answer: > 100 µM

Question: And the Activity (EKVX)?
Answer: 90.16%

Question: What about the GI50 (UO-31; read-out: GI50) of the same molecule?
Answer: 7.53 µM

Question: And the CC50 (UO-31; [3])?
Answer: > 100 µM

Question: What about the TGI (UO-31; read-out: TGI) of the same molecule?
Answer: 77.8 µM

Question: What about the GI50 (UO-31; read-out: pGI50 (converted)) of the same molecule?
Answer: 7.59 µM

Question: What about the CC50 (UO-31; [4]) of the same molecule?
Answer: > 100 µM

Question: What about the TGI (UO-31; read-out: pTGI (converted)) of the same molecule?
Answer: 77.6 µM

Question: What about the GI50 (CAKI-1; read-out: GI50) of the same molecule?
Answer: 3.73 µM

Question: And the CC50 (CAKI-1; [3])?
Answer: 29.8 µM

Question: And the TGI (CAKI-1; read-out: TGI)?
Answer: > 100 µM

Question: And the GI50 (CAKI-1; read-out: pGI50 (converted))?
Answer: 37.2 µM

Question: What about the CC50 (CAKI-1; [4]) of the same molecule?
Answer: > 100 µM

Question: And the TGI (CAKI-1; read-out: pTGI (converted))?
Answer: > 100 µM

Question: And the Activity (SN12C)?
Answer: 57.72%

Question: And the Activity (SF-539 [1])?
Answer: 9.85%

Question: And the Activity (CCRF-CEM)?
Answer: 47.94%

Question: And the GI50 (NCI-H226; read-out: GI50)?
Answer: 2.59 µM

Question: What about the CC50 (NCI-H226; [3]) of the same molecule?
Answer: > 100 µM

Question: What about the TGI (NCI-H226; read-out: TGI) of the same molecule?
Answer: > 100 µM

Question: And the GI50 (NCI-H226; read-out: pGI50 (converted))?
Answer: 25.7 µM

Question: And the CC50 (NCI-H226; [4])?
Answer: > 100 µM

Question: And the TGI (NCI-H226; read-out: pTGI (converted))?
Answer: > 100 µM

Question: And the GI50 (K562; read-out: GI50)?
Answer: 3.22 µM

Question: And the CC50 (K562; [3])?
Answer: > 100 µM

Question: And the TGI (K562; read-out: TGI)?
Answer: > 100 µM

Question: What about the GI50 (K562; read-out: pGI50 (converted)) of the same molecule?
Answer: 3.24 µM

Question: And the CC50 (K562; [4])?
Answer: > 100 µM

Question: What about the TGI (K562; read-out: pTGI) of the same molecule?
Answer: > 100 µM

Question: And the GI50 (SF-539 [2])?
Answer: 2.59 µM

Question: And the TGI (SF-539 [2])?
Answer: 6.63 µM

Question: What about the CC50 (SF-539 [2]; [3]) of the same molecule?
Answer: > 100 µM

Question: And the GI50 (NCI/ADR-RES)?
Answer: 2.52 µM

Question: And the LC50 (NCI/ADR-RES)?
Answer: > 100 µM

Question: What about the TGI (NCI/ADR-RES) of the same molecule?
Answer: 6.91 µM

Question: What about the Activity (SNB-19) of the same molecule?
Answer: 47.41%

Question: What about the GI50 (TK-10; read-out: GI50) of the same molecule?
Answer: 2.94 µM

Question: And the CC50 (TK-10; [3])?
Answer: > 100 µM

Question: And the TGI (TK-10; read-out: TGI)?
Answer: 81.4 µM

Question: What about the GI50 (TK-10; read-out: pGI50 (converted)) of the same molecule?
Answer: 23.4 µM

Question: And the CC50 (TK-10; [4])?
Answer: > 100 µM

Question: And the TGI (TK-10; read-out: pTGI (converted))?
Answer: 61.7 µM

Question: And the GI50 (SNB-75)?
Answer: 1.8 µM

Question: And the TGI (SNB-75)?
Answer: 6.31 µM

Question: And the CC50 (SNB-75; [3])?
Answer: 53.5 µM
